Experimental data reported in ChEMBL document CHEMBL1152321, “Recent advances in the chemistry and biology of new generation taxoids” (J Nat Prod, 2009).
Active and inactive are the calls of the source. The calls are words filed in the database; no cut-off is given here.

Tests used:
[1] = test system: DLD-1; test: Antitumor activity against human DLD1 cells expressing P-glycoprotein xenografted in SCID mouse assessed as tumor growth delay at 20 mg/kg, iv administered on day 5, 8, 11 post tumor implantation; assay type: functional
Outline: (§1)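 SCID mice carrying subcutaneous Pgp+ DLD-1 human colon tumours were dosed i.v. q3d×3 on days 5, 8 and 11 after implant, in Tween/EtOH vehicle, with vehicle and untreated control groups. Growth delay was compared with controls by Cox-Mantel test. Cures were mice with no palpable tumour on day 167. Toxicity was counted as death or more than 20% body-weight loss.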

[2] = test system: DLD-1; test: Antitumor activity against human DLD1 cells expressing P-glycoprotein xenografted in SCID mouse assessed as tumor growth delay at 40 mg/kg, iv administered on day 5, 8, 11 post tumor implantation; assay type: functional; outline: as §1
[3] = test system: DLD-1; test: Antitumor activity against human DLD1 cells expressing P-glycoprotein xenografted in SCID mouse assessed as tumor growth delay at 10 mg/kg, iv administered on day 5, 8, 11 post tumor implantation; assay type: functional; outline: as §1
[4] = test system: DLD-1; test: Antitumor activity against human DLD1 cells expressing P-glycoprotein xenografted in SCID mouse assessed as no palpable tumors at 10 mg/kg, iv administered on day 5, 8, 11 post tumor implantation measured on day 167; assay type: functional, organism-based; design: dose 10 mg/kg; outline: as §1
[5] = species: Mus musculus; test: Toxicity in SCID mouse assessed as decrease in body weight after day 15 to day 20; assay type: organism-based; design: scale not given: the % may be the effect or the level left; settings: in vivo
[6] = Cytotoxicity against human primary pancreatic ductal cells up to 10 uM; assay type: cell-based
[7] = test system: DLD-1; test: Antitumor activity against human DLD1 cells expressing P-glycoprotein xenografted in SCID mouse assessed as no palpable tumors at 20 mg/kg, iv administered on day 5, 8, 11 post tumor implantation measured on day 167; assay type: functional, organism-based; design: dose 20 mg/kg; outline: as §1
[8] = test system: MCF7; test: Resistance factor, ratio of IC50 for P-glycoprotein deficient wild type human MCF7 cells to IC50 for multidrug-resistant human NCI/ADR cells; assay type: functional
[9] = test system: A2780; test: Resistance factor, […] harboring point mutation in beta-tubulin; assay type: functional
[10] = Cytotoxicity against P-glycoprotein deficient wild type human LCC-6 cells after 72 hrs; assay type: functional, cell-based; settings: LCC-6, 72 h
[11] = Resistance factor, ratio of IC50 for human LCC-6 cells expressing P-glycoprotein to IC50 for P-glycoprotein deficient wild type human LCC-6 cells; assay type: functional; design: reference not given here

SMILES | Activity [1] [days] | Activity [2] [days] | Activity [3] [days] | Activity [4] | Activity [5] [%] | Activity [6] | Activity [7] | Ratio [8] | Ratio [9] | IC50 [10] [nM] | Ratio [11]
CC(=O)O[C@@]12CO[C@@H]1C[C@H](O)[C@@]1(C)C(=O)[C@H](OC(=O)C3CC3)C3=C(C)[C@@H](OC(=O)[C@H](O)[C@H](C=C(C)C)NC(=O)OC(C)(C)C)C[C@@](O)([C@@H](OC(=O)c4ccccc4)[C@H]21)C3(C)C | >150 | >150 | 37 | inactive | 3 | Not Active | Active | – | – | – | –
CCC(=O)O[C@H]1C(=O)[C@@]2(C)[C@H]([C@H](OC(=O)c3cccc(OC)c3)[C@]3(O)C[C@H](OC(=O)[C@H](O)[C@H](C=C(C)C)NC(=O)OC(C)(C)C)C(C)=C1C3(C)C)[C@]1(OC(C)=O)CO[C@@H]1C[C@@H]2O | – | – | – | – | – | – | – | 0.92 | 5.1 | 1 | 0.9
